From ChEMBL document CHEMBL3120107, “Cytotoxic cardiac glycosides and coumarins from Antiaris toxicaria” (2014)
≈ marks a conversion by molar mass, not a printed value. Calls of active or inactive are those of the source. The calls are words filed in the database; no cut-off is given here.

Columns and labels:
[1] = Cytotoxicity against human […] cells assessed as growth inhibition after 72 hrs by SRB assay; type: functional; conditions: Homo sapiens, HCT9, 72 h; read-out: ED50 (the source's name)
Outline: (§1)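 Sulforhodamine B assay run by NCI-validated procedure. Cells grown at 37 °C under humidified 5% CO2 in RPMI-1640 with 25 mM HEPES, […] (w/v) sodium bicarbonate, 10% (v/v) FBS and 100 μg/mL kanamycin. Compounds came from DMSO stocks, with final DMSO ≤ 1% (v/v). Continuous exposure for 72 h. ED50 (μg/mL, 50% cell-number reduction) interpolated from dose-response data. Triplicate tests. Doxorubicin served as positive control.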

A549 = test: Cytotoxicity against human A549 cells assessed as growth inhibition after 72 hrs by SRB assay; type: functional; conditions: Homo sapiens, A549, 72 h; read-out: ED50 (the source's name); outline: as §1
SK-MEL-2 = test: Cytotoxicity against human SK-MEL-2 cells assessed as growth inhibition after 72 hrs by SRB assay; type: functional; conditions: for EC50: Homo sapiens, SK-MEL-2, 72 h, read-out: ED50 (the source's name); outline: as §1
CAKI-1 = test: Cytotoxicity against human CAKI-1 cells assessed as growth inhibition after 72 hrs by SRB assay; type: functional; conditions: for EC50: Homo sapiens, CAKI-1, 72 h, read-out: ED50 (the source's name); outline: as §1
KBVIN = test: (§2) Cytotoxicity against human KBVIN cells assessed as growth inhibition after 72 hrs by SRB assay; type: functional; outline: as §1
1A9 = test: Cytotoxicity against human 1A9 cells assessed as growth inhibition after 72 hrs by SRB assay; type: functional; conditions: for EC50: Homo sapiens, 1A9, 72 h, read-out: ED50 (the source's name); outline: as §1
MCF7 = test: Cytotoxicity against human MCF7 cells assessed as growth inhibition after 72 hrs by SRB assay; type: functional; conditions: Homo sapiens, MCF7, 72 h; read-out: ED50 (the source's name); outline: as §1
PC-3 = test: Cytotoxicity against human PC3 cells assessed as growth inhibition after 72 hrs by SRB assay; type: functional; conditions: for EC50: Homo sapiens, PC-3, 72 h, read-out: ED50 (the source's name); outline: as §1
KB = test: Cytotoxicity against human KB cells assessed as growth inhibition after 72 hrs by SRB assay; type: functional; conditions: Homo sapiens, KB, 72 h; read-out: ED50 (the source's name); outline: as §1
[2] = Cytotoxicity against human U87MG cells assessed as growth inhibition after 72 hrs by SRB assay; type: functional, U-87MG ATCC; conditions: Homo sapiens, U-87 MG, 72 h; read-out: ED50 (the source's name); outline: as §1
[3] = as §2; type: functional; conditions: Homo sapiens, KBVIN, 72 h; read-out: ED50 (the source's name); outline: as §1

| Compound | EC50 [1] | EC50 (A549) | EC50 (SK-MEL-2) | EC50 (CAKI-1) | growth inhibition (GI) (KBVIN) | EC50 (1A9) | EC50 (MCF7) | EC50 (PC-3) | EC50 (KB) | EC50 [2] | EC50 [3] | growth inhibition (GI) (PC-3) | growth inhibition (GI) (SK-MEL-2) | growth inhibition (GI) (CAKI-1) | growth inhibition (GI) (1A9) |
| --- | --- | --- | --- | --- | --- | --- | --- | --- | --- | --- | --- | --- | --- | --- | --- |
| COc1c(CC(O)C(C)(C)O)cc2ccc(=O)oc2c1O (centres undefined) | 6.7 µg/mL (≈ 22.8 µM) | 10.8 µg/mL (≈ 36.7 µM) | 1.3 µg/mL (≈ 4.42 µM) | 1.5 µg/mL (≈ 5.1 µM) | inactive | 1.5 µg/mL (≈ 5.1 µM) | > 20 µg/mL | – | – | – | – | – | – | – | – |
| C[C@H]1O[C@H](O[C@H]2CC[C@]3(C(=O)O)[C@H]4C[C@@H](O)[C@]5(C)[C@@H](C6=CC(=O)OC6)CC[C@]5(O)[C@@H]4CC[C@]3(O)C2)[C@H](O)[C@H](O)[C@H]1O [ANTIAROSIDE H] | 2.5 µg/mL (≈ 4.29 µM) | 0.76 µg/mL (≈ 1.3 µM) | 1.3 µg/mL (≈ 2.23 µM) | 1.5 µg/mL (≈ 2.57 µM) | – | 1.4 µg/mL (≈ 2.4 µM) | 3.1 µg/mL (≈ 5.32 µM) | 1.8 µg/mL (≈ 3.09 µM) | 5.9 µg/mL (≈ 10.1 µM) | 7.3 µg/mL (≈ 12.5 µM) | 7.1 µg/mL (≈ 12.2 µM) | – | – | – | – |
| C[C@@H]1O[C@H](O[C@H]2CC[C@@H]3[C@H]4CC[C@]5(C)[C@@H](C6=CC(=O)OC6)CC[C@]5(O)[C@@H]4CC[C@]3(O)C2)[C@H](O)[C@H](O)[C@H]1O [ANTIAROSIDE I] | 2.9 µg/mL (≈ 5.55 µM) | 0.36 µg/mL (≈ 0.689 µM) | 0.3 µg/mL (≈ 0.574 µM) | 1.1 µg/mL (≈ 2.1 µM) | – | 0.83 µg/mL (≈ 1.59 µM) | 1.3 µg/mL (≈ 2.49 µM) | 0.9 µg/mL (≈ 1.72 µM) | 2 µg/mL (≈ 3.83 µM) | 3.6 µg/mL (≈ 6.89 µM) | 2.3 µg/mL (≈ 4.4 µM) | – | – | – | – |
| C[C@@H]1O[C@@H](O[C@H]2CC[C@]3(C=O)[C@H]4CC[C@]5(C)[C@@H](C6=CC(=O)OC6)CC[C@]5(O)[C@@H]4CC[C@]3(O)C2)[C@H](O)[C@H](O)[C@H]1O [CONVALLATOXIN] | 0.0014 µg/mL (≈ 0.00254 µM) | 0.0027 µg/mL (≈ 0.0049 µM) | 0.0013 µg/mL (≈ 0.00236 µM) | 0.0031 µg/mL (≈ 0.00563 µM) | – | 0.03 µg/mL (≈ 0.0545 µM) | 0.0065 µg/mL (≈ 0.0118 µM) | 0.094 µg/mL (≈ 0.171 µM) | 0.014 µg/mL (≈ 0.0254 µM) | 0.014 µg/mL (≈ 0.0254 µM) | 0.013 µg/mL (≈ 0.0236 µM) | – | – | – | – |
| C[C@@H]1O[C@H](O[C@H]2CC[C@]3(CO)[C@H]4CC[C@]5(C)[C@@H](C6=CC(=O)OC6)CC[C@]5(O)[C@@H]4CC[C@]3(O)C2)[C@H](O)[C@H](O)[C@H]1O [CONVALLATOXOL] | 0.02 µg/mL (≈ 0.0362 µM) | 0.004 µg/mL (≈ 0.00724 µM) | 0.014 µg/mL (≈ 0.0253 µM) | 0.0061 µg/mL (≈ 0.011 µM) | – | 0.0076 µg/mL (≈ 0.0138 µM) | 0.012 µg/mL (≈ 0.0217 µM) | 0.013 µg/mL (≈ 0.0235 µM) | 0.025 µg/mL (≈ 0.0452 µM) | 0.036 µg/mL (≈ 0.0651 µM) | 0.014 µg/mL (≈ 0.0253 µM) | – | – | – | – |
| C[C@@H]1O[C@@H](O[C@H]2CC[C@]3(C=O)[C@H]4CC[C@]5(C)[C@@H](C6=CC(=O)OC6)CC[C@]5(O)[C@@H]4CC[C@]3(O)C2)[C@H](O)[C@H](O)[C@H]1O[C@@H]1O[C@H](CO)[C@@H](O)[C@H](O)[C@H]1O [CONVALLOSIDE] | 0.2 µg/mL (≈ 0.281 µM) | 0.07 µg/mL (≈ 0.0982 µM) | 0.42 µg/mL (≈ 0.589 µM) | 0.071 µg/mL (≈ 0.0996 µM) | – | 0.072 µg/mL (≈ 0.101 µM) | 0.15 µg/mL (≈ 0.21 µM) | 0.095 µg/mL (≈ 0.133 µM) | 0.2 µg/mL (≈ 0.281 µM) | 0.4 µg/mL (≈ 0.561 µM) | 0.18 µg/mL (≈ 0.253 µM) | – | – | – | – |
| C[C@H]1O[C@@H](O[C@H]2CC[C@]3(C=O)[C@H]4CC[C@]5(C)[C@@H](C6=CC(=O)OC6)CC[C@]5(O)[C@@H]4CC[C@]3(O)C2)[C@H](O)[C@H](O)[C@H]1O [DESGLUCOCHEIROTOXIN] | 0.044 µg/mL (≈ 0.0799 µM) | 0.0092 µg/mL (≈ 0.0167 µM) | 0.015 µg/mL (≈ 0.0272 µM) | 0.014 µg/mL (≈ 0.0254 µM) | – | 0.012 µg/mL (≈ 0.0218 µM) | 0.015 µg/mL (≈ 0.0272 µM) | 0.018 µg/mL (≈ 0.0327 µM) | 0.044 µg/mL (≈ 0.0799 µM) | 0.054 µg/mL (≈ 0.0981 µM) | 0.018 µg/mL (≈ 0.0327 µM) | – | – | – | – |
| C[C@H]1O[C@H](O[C@H]2CC[C@]3(C=O)[C@H]4CC[C@]5(C)[C@@H](C6=CC(=O)OC6)CC[C@]5(O)[C@@H]4CC[C@]3(O)C2)[C@H](O)[C@H](O[C@@H]2O[C@H](CO)[C@@H](O)[C@H](O)[C@H]2O)[C@@H]1O [GLUCOSTROPHALLOSIDE] | 0.13 µg/mL (≈ 0.182 µM) | 0.038 µg/mL (≈ 0.0533 µM) | 0.12 µg/mL (≈ 0.168 µM) | 0.065 µg/mL (≈ 0.0912 µM) | – | 0.057 µg/mL (≈ 0.08 µM) | 0.096 µg/mL (≈ 0.135 µM) | 0.084 µg/mL (≈ 0.118 µM) | 0.12 µg/mL (≈ 0.168 µM) | 0.15 µg/mL (≈ 0.21 µM) | 0.083 µg/mL (≈ 0.116 µM) | – | – | – | – |
| C[C@@H]1O[C@H](O[C@H]2CC[C@@]3(C=O)[C@H](CC[C@@H]4[C@@H]3CC[C@]3(C)[C@@H](C5=CC(=O)OC5)CC[C@]43O)C2)[C@H](O)[C@H](O)[C@H]1O [MALAYOSIDE] | 0.18 µg/mL (≈ 0.337 µM) | 0.08 µg/mL (≈ 0.15 µM) | 0.62 µg/mL (≈ 1.16 µM) | 0.073 µg/mL (≈ 0.137 µM) | – | 0.076 µg/mL (≈ 0.142 µM) | 0.19 µg/mL (≈ 0.355 µM) | 0.11 µg/mL (≈ 0.206 µM) | 0.3 µg/mL (≈ 0.561 µM) | 0.37 µg/mL (≈ 0.692 µM) | 0.32 µg/mL (≈ 0.599 µM) | – | – | – | – |
| CC(C)(O)[C@@H]1Cc2cc3ccc(=O)oc3cc2O1 [MARMESIN] | – | > 20 µg/mL | – | – | inactive | – | > 20 µg/mL | – | – | – | – | inactive | inactive | inactive | inactive |
| C[C@@H]1O[C@H](O[C@H]2CC[C@]3(C)[C@H]4CC[C@]5(C)[C@@H](C6=CC(=O)OC6)CC[C@]5(O)[C@@H]4CC[C@]3(O)C2)[C@H](O)[C@H](O)[C@H]1O [PERIPLORHAMNOSIDE] | 0.044 µg/mL (≈ 0.082 µM) | 0.012 µg/mL (≈ 0.0224 µM) | 0.017 µg/mL (≈ 0.0317 µM) | 0.014 µg/mL (≈ 0.0261 µM) | – | 0.012 µg/mL (≈ 0.0224 µM) | 0.018 µg/mL (≈ 0.0335 µM) | 0.021 µg/mL (≈ 0.0391 µM) | 0.054 µg/mL (≈ 0.101 µM) | 0.082 µg/mL (≈ 0.153 µM) | 0.02 µg/mL (≈ 0.0373 µM) | – | – | – | – |
| C[C@]12CC[C@H]3[C@@H](CC[C@]4(O)C[C@@H](O)CC[C@]34C=O)[C@@]1(O)CC[C@@H]2C1=CC(=O)OC1 [STROPHANTHIDIN] | 0.51 µg/mL (≈ 1.26 µM) | 0.11 µg/mL (≈ 0.272 µM) | 0.13 µg/mL (≈ 0.321 µM) | 0.14 µg/mL (≈ 0.346 µM) | – | 0.15 µg/mL (≈ 0.371 µM) | 0.38 µg/mL (≈ 0.939 µM) | 0.17 µg/mL (≈ 0.42 µM) | 0.61 µg/mL (≈ 1.51 µM) | 0.72 µg/mL (≈ 1.78 µM) | 0.69 µg/mL (≈ 1.71 µM) | – | – | – | – |
| C[C@]12CC[C@H]3[C@@H](CC[C@]4(O)C[C@@H](O)CC[C@]34CO)[C@@]1(O)CC[C@@H]2C1=CC(=O)OC1 [STROPHANTHIDOL] | 6.4 µg/mL (≈ 15.7 µM) | 0.14 µg/mL (≈ 0.344 µM) | 0.57 µg/mL (≈ 1.4 µM) | 0.67 µg/mL (≈ 1.65 µM) | – | 0.66 µg/mL (≈ 1.62 µM) | 0.69 µg/mL (≈ 1.7 µM) | 0.81 µg/mL (≈ 1.99 µM) | 2.7 µg/mL (≈ 6.64 µM) | 2.9 µg/mL (≈ 7.13 µM) | 3 µg/mL (≈ 7.38 µM) | – | – | – | – |
| CO[C@H]1[C@@H](O[C@H]2CC[C@]3(C=O)[C@H]4C[C@@H](O)[C@]5(C)[C@@H](C6=CC(=O)OC6)CC[C@]5(O)[C@@H]4CC[C@]3(O)C2)O[C@H](C)[C@@H](O)[C@@H]1O [TOXICARIOSIDE B] | 0.11 µg/mL (≈ 0.189 µM) | 0.058 µg/mL (≈ 0.0999 µM) | 0.12 µg/mL (≈ 0.207 µM) | 0.07 µg/mL (≈ 0.121 µM) | – | 0.063 µg/mL (≈ 0.108 µM) | 0.092 µg/mL (≈ 0.158 µM) | 0.091 µg/mL (≈ 0.157 µM) | 0.13 µg/mL (≈ 0.224 µM) | 0.13 µg/mL (≈ 0.224 µM) | 0.14 µg/mL (≈ 0.241 µM) | – | – | – | – |
